Measured values from PubChem BioAssay.
Records with an inconclusive call do not appear.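 The calls were made as follows, unless noted: active = growth inhibition above 25% in both replicates, a cutoff set 3 SD above the mean; inconclusive = above 25% in only one replicate; inactive = the rest.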

Experiments:
[1] = OD615 S. cerevisiae growth inhibition, permissive medium, pilot counter-assay, permissive growth control for S. cerevisiae lifespan shortening project (AID 705); conditions: OD615, 24 h, at 10 µM, active compounds read high
Outline: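 System: engineered DeaD yeast; Medium: permissive raffinose/galactose medium; Compound dosing: 10 µM single dose, 0.25% DMSO; Incubation: 4 h cell pre-growth, 24 h exposure at 30 °C; Technique: OD at 615 nm; Evaluation: growth inhibition from lowered OD615 after 24 h.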

[2] = Restrictive medium S. cerevisiae growth inhibition, OD615, pilot screen of yeast lifespan reduction project, restrictive growth control (AID 706;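 active = growth inhibition above a set limit, 3 SD over mean compound inhibition, in both replicates, cut at about 43% in these data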;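 also: modified DeaD lifespan yeast strain shifted to restrictive glucose medium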); conditions: OD615, 48 h, at 10 µM, active compounds read high
Outline: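 Material: modified S. cerevisiae; buffer or medium: CSMM-D glucose medium; doses: one concentration, 10 µM final, 0.25% DMSO; incubation: 48 h compound exposure at 30 °C; detection: optical density at 615 nm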

[3] = viability gain of MRP-1-high H69AR cells under doxorubicin, pilot screen, MRP-1 activator project, CellTiter-Glo, duplicate (AID 807;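 active = viability increase at or above a cutoff of the median across tested compounds plus 3 SD, cut at about 8.5% in these data, passing the limit was not always enough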;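 also: compound pretreatment 18-22 h then 72 h combined with doxorubicin; 0% = doxorubicin alone and 100% = vehicle without doxorubicin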); conditions: H69AR viability with doxorubicin, CellTiter-Glo luminescence; at 10 µM; active compounds read high
[4] = growth suppression of beta-catenin knockout HCT116, pilot screen, human colon tumor cells (AID 823;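 active = cell viability at or below a set limit in both duplicate runs, the limit being the all-compound median minus 4 SD, cut at about 23% in these data, passing the limit was not always enough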;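 also: 0% = wells killed by 20 µM Hyamine and 100% = untreated DMSO cell wells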); conditions: CellTiter-Glo, 60 h, at 10 µM, active compounds read low
[5] = growth suppression of PTEN-deleted HCT116, pilot screen, cell-based, HCT116 clonal line, CellTiter-Glo (AID 824;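 active = viability at or below 27.92% in each of two runs, the all-compound median minus 4 SD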;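 also: 0% = 20 µM Hyamine control and 100% = vehicle cell control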); conditions: 60 h, at 10 µM, active compounds read low
[6] = inhibitors of the yeast RAM network, pilot screen, dse1pr::URA3 reporter, 5-FOA selection (AID 869;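 active = inhibition over a set limit, the all-compound mean plus 3 SD, in both replicate runs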;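 also: 0% = DMSO wells with no growth and 100% = 10 µM 1-NA-PP1 with full growth; RAM network block rescues cells from 5-FOA so hits raise OD615 growth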); conditions: S. cerevisiae dse1pr::URA3 5-FOA growth, OD615, 2 d; at 10 µM; active compounds read high; strain carries analog-sensitive mutant Cbk1 kinase
[7] = RAM signaling pathway blockade in yeast – S. cerevisiae, Pdr1DBD-CYC8 efflux-inhibited sensitized strain, primary screen (AID 1298;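 active = RAM network inhibition above 8.4% in each of two replicates, 3 SD over the compound average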;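 also: 0% = DMSO untreated cells without growth and 100% = 10 µM 1-NA-PP1 full growth; higher means more yeast growth rescued from 5-FOA killing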); conditions: S. cerevisiae cbk1-as DSE1-URA3 strain, 5-FOA growth OD615, 2 d; at 50 µM; active compounds read high

COc1ccccc1CNC(=O)C1COc2ccccc2O1 (configuration not stated)
inactive: growth inhibition [1] -13.9% | growth inhibition [2] -2.38% | viability increase [3] 0.65% | viability [4] 98.8% | viability [5] 88.5% | inhibition [6] 2.73% | RAM network inhibition [7] 2.77%

O=C1c2ccccc2C(O)N1Cc1ccco1 (configuration not stated)
inactive: growth inhibition [1] 5.97% | growth inhibition [2] -0.555% | viability increase [3] -2.36% | viability [4] 93.6% | viability [5] 94.6% | inhibition [6] 0.695% | RAM network inhibition [7] 0.68%

COc1ccc(NC(C)=O)c2nc(C)c(C)nc12
inactive: growth inhibition [1] 7.39% | growth inhibition [2] -2.71% | viability increase [3] -3.32% | viability [4] 98% | viability [5] 93.9% | inhibition [6] 1.17% | RAM network inhibition [7] 1.29%

N#CC1=C(SCC(N)=O)NC(=O)CC1c1ccccc1Cl (configuration not stated)
inactive: growth inhibition [1] -3.39% | growth inhibition [2] -17.1% | viability increase [3] -2.43% | viability [4] 98% | viability [5] 96.5% | inhibition [6] 0.635% | RAM network inhibition [7] -0.49%

Cc1ccc(N2CCN(S(=O)(=O)c3ccc(F)cc3)CC2)c(C)c1
inactive: growth inhibition [1] -0.375% | growth inhibition [2] -15.2% | viability increase [3] -1.12% | viability [4] 66.6% | viability [5] 60.9% | inhibition [6] -0.44% | RAM network inhibition [7] 7.03%

CCCc1ccc(OCC(O)CN2CCN(c3ccccc3)CC2)cc1 (configuration not stated)
inactive: growth inhibition [1] 4.55% | growth inhibition [2] 3.57% | viability increase [3] -0.47% | viability [4] 83% | viability [5] 81.6% | inhibition [6] 0.325% | RAM network inhibition [7] 1.55%

CCC(Sc1nncn1C)C(=O)Nc1nnc(-c2ccc(Cl)cc2)s1 (configuration not stated)
inactive: growth inhibition [1] 5.38% | growth inhibition [2] 32.9% | viability increase [3] -2.63% | viability [4] 94.1% | viability [5] 93.5% | inhibition [6] 0.955% | RAM network inhibition [7] 4.37%

CCOC(=O)c1ccc2nc(NC(=O)C(C)C)sc2c1
inactive: growth inhibition [1] -10.9% | growth inhibition [2] -10.6% | viability increase [3] -6.61% | viability [4] 78.6% | viability [5] 80% | inhibition [6] 1.98% | RAM network inhibition [7] 0.06%

CCOCCCNC(=O)c1cn(CC(C)C)c(=O)c2cc(OC)c(OC)cc12
inactive: growth inhibition [1] -22.4% | growth inhibition [2] -25.7% | viability increase [3] -2.7% | viability [4] 98.5% | viability [5] 97.9% | inhibition [6] 0.375% | RAM network inhibition [7] 4.93%

CC1CCN(S(=O)(=O)c2ccc3c(c2)oc(=O)n3CC(=O)N2c3ccccc3CC2C)CC1 (configuration not stated)
inactive: growth inhibition [1] -4.77% | growth inhibition [2] -7.59% | viability increase [3] -4.28% | viability [4] 68.5% | viability [5] 52.9% | inhibition [6] 2.85% | RAM network inhibition [7] 7.34%

COc1cccc(CNC(=O)CCS(=O)(=O)c2cccc3nonc23)c1
inactive: growth inhibition [1] -13.5% | growth inhibition [2] -21.2% | viability increase [3] -3.04% | viability [4] 93.2% | viability [5] 91% | inhibition [6] 1.75% | RAM network inhibition [7] 0.46%

Fc1ccc(-n2[nH]nnc2=S)cc1N1CCCC1
inactive: growth inhibition [1] -3.75% | growth inhibition [2] 3.59% | viability increase [3] -1.28% | viability [4] 104% | viability [5] 99.6% | inhibition [6] -0.32% | RAM network inhibition [7] -2.49%

CCC(=O)Nc1ccccc1C(=O)N1CCN(Cc2ccccc2)CC1
inactive: growth inhibition [1] 2.08% | growth inhibition [2] 3.03% | viability increase [3] -1.2% | viability [4] 99.8% | viability [5] 99.7% | inhibition [6] 1.6% | RAM network inhibition [7] 3.32%

O=C(NC1CCCc2ccccc21)C1CCC(CNc2c(N3CCOCC3)c(=O)c2=O)CC1 (configuration not stated)
inactive: growth inhibition [1] -6.7% | growth inhibition [2] 7.02% | viability increase [3] -0.75% | viability [4] 105% | viability [5] 107% | inhibition [6] 1.08% | RAM network inhibition [7] 1.43%

CCOc1ccc(C(=O)Nn2cnnc2)cc1
inactive: growth inhibition [1] -3.16% | growth inhibition [2] -5.59% | viability increase [3] 0.25% | viability [4] 104% | viability [5] 103% | inhibition [6] 0.895% | RAM network inhibition [7] 1.85%

O=C1c2ccccc2C(=O)N1CCCc1nc(-c2ccc(Cl)cc2)no1
inactive: growth inhibition [1] -1.86% | growth inhibition [2] -5.26% | viability increase [3] -1.79% | viability [4] 102% | viability [5] 100% | inhibition [6] 4.25% | RAM network inhibition [7] 2.37%

CCOc1ccc(N(CC(=O)N2CCCC2)S(=O)(=O)c2c(C)noc2C)cc1
inactive: growth inhibition [1] -10.4% | growth inhibition [2] 3.47% | viability increase [3] -1.24% | viability [4] 98.3% | viability [5] 95.6% | inhibition [6] 1.08% | RAM network inhibition [7] 10.7%

COc1ccc(N=C(C)C2=C(O)COC2=O)cc1
inactive: growth inhibition [1] -1.31% | growth inhibition [2] 5.13% | viability increase [3] -3.62% | viability [4] 97.6% | viability [5] 99% | inhibition [6] 1.12% | RAM network inhibition [7] 5.23%

O=C(O)CC1SC(=Nc2ccccc2)N(c2ccccc2)C1=O (configuration not stated)
inactive: growth inhibition [1] -21.4% | growth inhibition [2] -13.2% | viability increase [3] -1.21% | viability [4] 98.1% | viability [5] 99.4% | inhibition [6] 1.24% | RAM network inhibition [7] 2.93%

CCSc1nnc(Cc2cc(=O)[nH]c(=O)[nH]2)n1-c1ccc(Cl)cc1
inactive: growth inhibition [1] -15.2% | growth inhibition [2] -10% | viability increase [3] -0.84% | viability [4] 104% | viability [5] 102% | inhibition [6] 1.5% | RAM network inhibition [7] -0.99%

N#CC1=C(N)OC2=C(C(=O)CCC2)C1c1ccsc1 (configuration not stated)
inactive: growth inhibition [1] -7.86% | growth inhibition [2] -3.94% | viability increase [3] -1.81% | viability [4] 93.2% | viability [5] 103% | inhibition [6] 1.52% | RAM network inhibition [7] 4.01%

CN(C)Cc1nc2c([nH]1)c(=O)n(C)c(=O)n2C
inactive: growth inhibition [1] -6.75% | growth inhibition [2] -18% | viability increase [3] -1.31% | viability [4] 95.1% | viability [5] 92.7% | inhibition [6] 1% | RAM network inhibition [7] 4.51%

COc1cccc(C2c3c(oc4ccccc4c3=O)C(=O)N2CCCN2CCOCC2)c1 (configuration not stated)
inactive: growth inhibition [1] -10.5% | growth inhibition [2] -5.13% | viability increase [3] -3.16% | viability [4] 95.1% | viability [5] 93.1% | inhibition [6] 1.13% | RAM network inhibition [7] 2.84%

O=C(NC1CCCC1)C(c1ccc(Cl)cc1)N1CCOCC1 (configuration not stated)
inactive: growth inhibition [1] -10.9% | growth inhibition [2] -6.79% | viability increase [3] 1.37% | viability [4] 98.8% | viability [5] 93% | inhibition [6] 1.98% | RAM network inhibition [7] 2.55%

COc1ccc(N2CCN(C(=O)c3ccc(CS(=O)(=O)c4ccc(OC)cc4)o3)CC2)cc1
inactive: growth inhibition [1] -9.34% | growth inhibition [2] -3.61% | viability increase [3] -1.85% | viability [4] 92.1% | viability [5] 79.2% | inhibition [6] 1.83% | RAM network inhibition [7] 4.78%

CCN(CCCNC(=O)CN1C(=O)COc2ccccc21)c1ccccc1
inactive: growth inhibition [1] 0.42% | growth inhibition [2] -11.2% | viability increase [3] 1.23% | viability [4] 95.9% | viability [5] 88.3% | inhibition [6] 1.61% | RAM network inhibition [7] 3.49%

Nc1nnc(CCc2ccccc2)s1
inactive: growth inhibition [1] -1.91% | growth inhibition [2] 8.1% | viability increase [3] 0.12% | viability [4] 96.2% | viability [5] 98.9% | inhibition [6] 1.77% | RAM network inhibition [7] 0.62%

Cn1c(NCc2ccccc2Cl)nc2ccccc21
inactive: growth inhibition [1] -5.4% | growth inhibition [2] -11.6% | viability increase [3] 0.98% | viability [4] 97.5% | viability [5] 92.8% | inhibition [6] 0.3% | RAM network inhibition [7] 1.78%

Cc1ccc(C)c(N(C)S(=O)(=O)c2cccc3nsnc23)c1
inactive: growth inhibition [1] -6.8% | growth inhibition [2] -6.89% | viability increase [3] -3.51% | viability [4] 79.5% | viability [5] 75.5% | inhibition [6] 0.92% | RAM network inhibition [7] 7.63%

O=C(C1CCCN1S(=O)(=O)c1cccc2cccnc12)N1CCc2ccccc2C1 (configuration not stated)
inactive: growth inhibition [1] -8.21% | growth inhibition [2] -13.1% | viability increase [3] -1.96% | viability [4] 92.3% | viability [5] 86.7% | inhibition [6] 0.745% | RAM network inhibition [7] 0.84%

Cc1ccc(Cn2c(Sc3nnc(C)s3)nc3c2c(=O)[nH]c(=O)n3C)cc1
inactive: growth inhibition [1] -1.77% | growth inhibition [2] -4.4% | viability increase [3] -2.58% | viability [4] 85.8% | viability [5] 78.6% | inhibition [6] 2.5% | RAM network inhibition [7] 1.84%

CCCCN(C(=O)NC(=O)C1=C(N2CCOCC2)/C(=C/c2ccccc2)CC1)S(C)(=O)=O
inactive: growth inhibition [1] -2.54% | growth inhibition [2] -6.07% | viability increase [3] -2.95% | viability [4] 86.1% | viability [5] 89.8% | inhibition [6] 0.17% | RAM network inhibition [7] -0.73%

CCOc1ncccc1C(=O)OCC(=O)Nc1cc(C(=O)OC)ccc1C(=O)OC
inactive: growth inhibition [1] -16.9% | growth inhibition [2] -12.9% | viability increase [3] -2.69% | viability [4] 90.1% | viability [5] 92.4% | inhibition [6] 2.11% | RAM network inhibition [7] 5.66%

O=C(c1ccc(CS(=O)(=O)c2ccccc2)o1)N1CCOCC1
inactive: growth inhibition [1] -12.2% | growth inhibition [2] -15.5% | viability increase [3] -0.71% | viability [4] 105% | viability [5] 95.8% | inhibition [6] 1.19% | RAM network inhibition [7] 3.8%

Cn1c(NC(=O)C(C)(C)Oc2ccc(Cl)cc2)cc(=O)n(C)c1=O
inactive: growth inhibition [1] -1.72% | growth inhibition [2] -8.67% | viability increase [3] -0.77% | viability [4] 94.7% | viability [5] 91.3% | inhibition [6] 2.34% | RAM network inhibition [7] -2.22%

CC(CCc1ccccc1)NC(=O)C1CCN(c2nnc(-n3cccc3)s2)CC1 (configuration not stated)
inactive: growth inhibition [1] -2.63% | growth inhibition [2] -7.45% | viability increase [3] -0.45% | viability [4] 95.9% | viability [5] 88.5% | inhibition [6] 4.55% | RAM network inhibition [7] 4.94%
